Compound activity: PubChem, several laboratories
Hck Nef HTS: human Hck-Nef kinase inhibition; P08631; 220,000 compounds, 0.68% hits; Recombinant Hck-YEEI plus Nef, Z-Lyte FRET kinase assay; inhibition, % at 20 µM;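 active = Hck-Nef kinase inhibition above about 50%, limit read from the data; inactive = inhibition below that limit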
Target sequence (P08631 whole entry, looked up): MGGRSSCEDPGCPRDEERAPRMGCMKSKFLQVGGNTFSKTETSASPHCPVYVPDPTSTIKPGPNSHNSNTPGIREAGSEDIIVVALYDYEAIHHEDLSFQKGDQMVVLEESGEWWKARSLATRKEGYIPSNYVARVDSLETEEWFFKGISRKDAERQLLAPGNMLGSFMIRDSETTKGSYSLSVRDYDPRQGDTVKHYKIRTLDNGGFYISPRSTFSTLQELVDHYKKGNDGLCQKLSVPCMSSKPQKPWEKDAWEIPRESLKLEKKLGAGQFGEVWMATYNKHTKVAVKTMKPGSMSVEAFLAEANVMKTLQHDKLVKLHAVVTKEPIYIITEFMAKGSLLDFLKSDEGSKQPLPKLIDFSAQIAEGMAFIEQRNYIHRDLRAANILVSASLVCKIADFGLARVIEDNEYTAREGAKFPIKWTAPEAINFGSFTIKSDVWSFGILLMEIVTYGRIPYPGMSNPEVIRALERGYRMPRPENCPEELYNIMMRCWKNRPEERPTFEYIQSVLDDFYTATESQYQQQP
PERK inh: blocks human PERK kinase; Q9NZJ5; CHO PERK-DD fusion, SEAP luminescence translation reporter; inhibition, % at 5.6 µM; 220,000 compounds, 0.17% hits;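 active = inhibition above the mean inhibition of all tested compounds plus 3 SD, set separately per screening campaign, cut at about 2.9% in these data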;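 also: PERK kinase domain activated by AP20187 dimerizer at 100 nM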
p97 inhibitor: inhibitors of human p97 ATPase; 220,000 compounds, 0.42% hits; inhibition, % at 8 µM; recombinant p97 ATPase, Kinase-Glo ATP luminescence, 3 h; in the data active = inhibition above about 15%
Biofilm kill mix: mixture kills Candida albicans biofilm cells. C. albicans biofilm persisters + clotrimazole, fluorescence viability; primary screen in compound mixtures of four per well. inhibition, % at 7.6 µM. 120,000 compounds, 0.02% hits;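 active = inhibition above 30.3% in the primary screen of four-compound pools, then above 30% when the compound was retested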;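 also: compounds exposed to preformed 24 h biofilms for 48 h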
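Test system: C. albicans biofilms. Buffer or medium: RPMI/MOPS medium, pH 7.0. Timing: 48 h compound exposure at 37 °C. Technique: Alamar Blue fluorescence. Evaluation: percent inhibition of biofilm viability.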
14-3-3 Bad PPI: disrupts binding of bovine 14-3-3 zeta to phospho-Bad peptide. 220,000 compounds, 0.71% hits. inhibition, % at 21.7 µM. TR-FRET 14-3-3zeta/Dy647-pBad peptide displacement, 1 h;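 active = inhibition above about 70%, limit read from the data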
eIF4E 4G PPI: blocks eIF4E binding to eIF4G. TR-FRET eIF4E-eIF4GI(517-606) binding, 2 h. inhibition, % at 21.7 µM. 220,000 compounds, 0.37% hits;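 active = inhibition above about 30%, limit read from the data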
Each line names hits and unclear results; the compound was inactive in the other large screens; [ ] = remark or other dose. Compounds with a hit are over-represented: about 2.2% of the library has one in this group of screens.

O=C(O)c1cccc(-n2cccc2/C=C2/NC(=O)N(c3ccc(Cl)cc3)C2=O)c1	Hck Nef HTS 82, p97 inhibitor 18, 14-3-3 Bad PPI 94, eIF4E 4G PPI 71
COCCNC(=S)N1CCN(Cc2cccc(OC)c2)CC1	none
CN(C)c1ccc(/C=C(\Cl)c2nc3ccccc3s2)cc1	none
Cc1c(/C=N/n2cnnc2)c2ccccc2n1C	14-3-3 Bad PPI 71[fluorescence artefact?] (no result: Biofilm kill mix)
COc1ccc(/C=N/n2cnc3c([nH]c4ccc(Br)cc43)c2=O)cc1CN1CCOCC1	eIF4E 4G PPI 41[fluorescence artefact?] (no result: Biofilm kill mix)
CC(=O)Nc1ccc(OS(=O)(=O)c2ccc([N+](=O)[O-])cc2)cc1	none
CCOc1cc(/C=C(/C#N)c2nc3ccccc3[nH]2)ccc1OCc1ccc(C(=O)O)o1	Hck Nef HTS 64 (not shown: Biofilm kill mix)
O=C(CSc1nnc(-c2ccccc2)n1C1CCCCC1)Nc1ccc(S(=O)(=O)Nc2ccccn2)cc1	eIF4E 4G PPI 52.8 (no result: Biofilm kill mix)
CCn1c(SCC(=O)NCc2ccc3c(c2)OCO3)nnc1-c1cccs1	eIF4E 4G PPI 68 (no result: Biofilm kill mix)
CCOc1ccc(C2=Nn3cnnc3SC2)cc1	none (no result: Biofilm kill mix)
CCc1c(C)nc(SCC(=O)N2CCCCC2C)[nH]c1=O (stereo not drawn)	none
CCOC(=O)c1cc2c(=O)n3ccccc3nc2n(CCOC)c1=NC(=O)C(C)(C)C	Hck Nef HTS 101.0 (not shown: Biofilm kill mix)
Cc1ccc(-c2nnc(N(C)C(=O)C3CCCO3)s2)cn1 (stereo not drawn)	14-3-3 Bad PPI 75 (no result: Biofilm kill mix)
CC(=O)Nc1ccnc(-c2cccnc2)n1	eIF4E 4G PPI 86 (no result: Biofilm kill mix)
O=C(NCC1CCCO1)c1onc(CSc2ccccc2)c1C(=O)O (stereo not drawn)	14-3-3 Bad PPI 72 (no result: Biofilm kill mix)
CC1(C)CCCN(C(=O)c2ccc3c(c2NCCO)C(=O)c2ccccc2C3=O)C1	14-3-3 Bad PPI 81[fluorescence artefact?]
COc1cc(/C=C2\SC(=O)N(c3cccc(Cl)c3)C2=O)cc([N+](=O)[O-])c1O	14-3-3 Bad PPI 92, eIF4E 4G PPI 61
COc1cc(NC(=O)COc2ccccc2[N+](=O)[O-])ccc1NC(=O)c1cccs1	14-3-3 Bad PPI 73.8
O=C(CCNC(=O)c1ccccc1Cl)NC1=NCCS1	none
CCc1ccc(C2=NN(c3ccc(S(N)(=O)=O)cc3)C(c3ccc(F)cc3)C2)cc1 (stereo not drawn)	Hck Nef HTS 73.8 (not shown: Biofilm kill mix)
Cc1ccc(-c2nnc(N3CC(C)OC(C)C3)c3ccccc23)cc1 (stereo not drawn)	14-3-3 Bad PPI 75.2
CCOC(=O)N1CCN(CC(=O)Nc2ccc(F)cc2F)CC1	none
Cc1cc(=O)oc2cc(OC(C)C(=O)O)c(Cl)cc12 (stereo not drawn)	none (no result: Biofilm kill mix)
O=C1CCC(C(=O)Nc2ccccc2N2CCOCC2)=NN1	none
O=C(/C=C1\NC2(CCCC2)Cc2ccccc21)N1CCOCC1	none (no result: Biofilm kill mix)
C/C=C(\C)C(=O)N1CC2(CC(c3cccc(NC(=O)CC(c4ccccc4)c4ccccc4)c3)=NO2)C[C@H]1C(N)=O (stereo partly drawn)	eIF4E 4G PPI 88 (no result: PERK inh, p97 inhibitor)
Cc1cc(C)cc(NC2=NCC(=O)N2Cc2ccccc2)c1	14-3-3 Bad PPI 72 (no result: Biofilm kill mix)
CC(C)NC(=O)C1CCN(C2CCN(C(=O)c3scc4c3CCCC4)CC2)CC1	none
CCCCOC(=O)CCn1[nH]c(=O)c2ccccc2c1=O	none (no result: Biofilm kill mix)
O=S(=O)(c1ccc(N2CCC(c3ccc(Cl)cc3)=N2)cc1)N(CCO)CCO	Hck Nef HTS 82 (not shown: Biofilm kill mix)
CCCCn1c(NC(=O)c2ccccc2)c(C#N)c2nc3ccccc3nc21	p97 inhibitor 39.8 (no result: Biofilm kill mix)
COc1ccc(Cn2c(SC)nc3ccccc32)cc1[N+](=O)[O-]	none (no result: Biofilm kill mix)
COC(=O)Sc1nnc(-c2ccc(Br)cc2)o1	eIF4E 4G PPI 70 (no result: Biofilm kill mix)
CCOC(=O)CCCc1sc(N)nc1-c1[nH]c(=O)[nH]c1C	14-3-3 Bad PPI 80 (no result: Biofilm kill mix)
Cc1ccc(-n2c(=O)c3cc4c(=O)n(-c5ccc(C)c(C)c5)c(=O)c4c(C(=O)c4ccc(C(=O)O)cc4)c3c2=O)cc1C	Hck Nef HTS 92, eIF4E 4G PPI 64
CCCCCCc1cc2cc(S(=O)(=O)c3ccc(C)cc3)c(=O)oc2cc1O	Hck Nef HTS 80.3
O=C(Oc1ccc(NC(=O)c2cc3c(cc2Br)OCO3)cc1)c1ccccc1	none
CCCCOc1ncnc2c1[nH]c1ccc(C)cc12	none
O=C(NNS(=O)(=O)c1ccc(Cl)cc1)c1cc(-c2ccccc2)nc2ccccc12	none
COc1ccccc1N1CCN(C(=O)c2coc(=O)c(Br)c2)CC1	none
CCC(C)C(=O)Nc1nc(-c2ccc3c(c2)NC(=O)CO3)cs1 (stereo not drawn)	none (no result: Biofilm kill mix)
COc1cc(/C=N/NC(=S)NC2CC3CC2C2C=CCC32)ccc1O (stereo not drawn)	none
CC1(C(=O)NCCCN2CCOCC2)Oc2cccnc2NC1=O (stereo not drawn)	none
C#CCOCCOCCOCCNc1nc(N2CCN(C(=O)Cn3cc(CC(C)O)nn3)CC2)nc(N2CCN(C(=O)[C@H](C)n3cc(CCCN=C(N)N)nn3)CC2)n1 (stereo partly drawn)	14-3-3 Bad PPI 84
COCCCNCCCOc1ccc(Cl)cc1Br	14-3-3 Bad PPI 74 (no result: Biofilm kill mix)
COc1ccc2c3c([nH]c2c1)C1CC2C(CC(O)C(OC)C2CO)CN1CC3 (stereo not drawn)	PERK inh 4.1
C(#CCN1CCOCC1)COCCOC(c1ccccc1)c1ccccc1	none (no result: Biofilm kill mix)
CC(=O)Nc1ccc(NC(=O)c2cccc(-c3cc4ccccc4oc3=O)c2)cc1	none
CCOc1ccccc1N1CCN(Cc2cccc(OC)c2O)CC1	14-3-3 Bad PPI 73.5 (no result: Biofilm kill mix)
Cc1cccc(C)c1OCCCN1CCCC1	none (no result: Biofilm kill mix)
Cc1ccccc1OCCCN1CCCC1	14-3-3 Bad PPI 76 (no result: Biofilm kill mix)
CCOP(=O)(Nc1ccc2oc(=O)c3ccccc3c2c1)OCC	none
COc1ccccc1NC(=O)Nc1nnc(CC(=O)Nc2ccccc2C)s1	none
Cc1ccc(Cn2c(=N)c(C(=O)NCc3ccco3)cc3c(=O)n4ccccc4nc32)cc1	none (no result: Biofilm kill mix)
CC1(C)Cc2c(ccc3ccccc23)/C(=C/C(=O)N2CCCCC2)N1	14-3-3 Bad PPI 71 (no result: Biofilm kill mix)
CCOC(=O)c1cc2c(=O)n3ccccc3nc2n(CCOC)c1=NC(=O)c1ccncc1	none (no result: Biofilm kill mix)
CC(/C=N\NC(=O)CN1CCN(S(=O)(=O)c2ccc(C)cc2)CC1)=C\c1ccccc1	14-3-3 Bad PPI 80[fluorescence artefact?], eIF4E 4G PPI 33[fluorescence artefact?]
CCN(CC)C(=O)c1c(NC(=O)c2ccccc2)sc(C)c1C	p97 inhibitor 15 (no result: Biofilm kill mix)
CC(C)c1nnc(NC(=O)c2ccc3c(c2)OCO3)s1	none
CCN1CCN(c2ccc(NC(=O)c3cccc(F)c3)cc2Cl)CC1	none
O=C(c1ccc(Cl)cc1)n1c(NCc2ccccc2)n[nH]c1=S	14-3-3 Bad PPI 82.5
Cc1c(Cl)cnc(NC(=O)COC(=O)c2ccc3ncsc3c2)c1Cl	14-3-3 Bad PPI 70
COc1ccc(N=Cc2c(O)n(-c3cccc(C)n3)c(=O)c3ccccc23)c(OC)c1	none
